bIAP act = intestinal alkaline phosphatase (bovine) activation; purified bovine IAP, CDP-star luminescence, 30 min; stronger effect = higher value; fold of DMSO-control signal, blank-subtracted; activation factor at 20 µM; actives 0.17% (n = 200,000); AID 1016;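 active means activation factor of 2 or more at 20 µM, a signal rise over negative controls twice the positive control's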
hIAP inh = human IAP inhibition; P09923; AID 2544; purified IAP, CDP-Star luminescence, 30 min; inhibition, % at 10 µM; actives 0.12% (n = 330,000);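 active means inhibition reaching a set limit with compound at 10 µM in the primary screen, cut at about 35% in these data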;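 further: plate controls were DMSO wells with enzyme for no effect and no-enzyme buffer wells for full effect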
Target sequence (P09923 whole entry, looked up): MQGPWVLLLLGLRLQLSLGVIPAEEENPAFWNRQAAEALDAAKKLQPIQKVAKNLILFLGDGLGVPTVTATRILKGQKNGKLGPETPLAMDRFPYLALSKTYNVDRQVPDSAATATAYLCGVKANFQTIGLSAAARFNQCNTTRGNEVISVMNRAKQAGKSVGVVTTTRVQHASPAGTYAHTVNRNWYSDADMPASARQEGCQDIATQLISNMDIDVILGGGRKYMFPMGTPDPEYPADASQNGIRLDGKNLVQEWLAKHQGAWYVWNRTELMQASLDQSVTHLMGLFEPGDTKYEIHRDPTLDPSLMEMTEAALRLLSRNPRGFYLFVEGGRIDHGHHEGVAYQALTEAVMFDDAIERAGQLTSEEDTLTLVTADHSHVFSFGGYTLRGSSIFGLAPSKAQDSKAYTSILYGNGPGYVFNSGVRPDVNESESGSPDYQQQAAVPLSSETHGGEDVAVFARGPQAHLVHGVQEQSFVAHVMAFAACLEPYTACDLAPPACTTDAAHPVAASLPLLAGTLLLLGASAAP
bIAP inhibitor = intestinal alkaline phosphatase (bovine) inhibition | 190,000 tested, under 10 active | inhibition, % at 20 µM | AID 1019 | purified bovine IAP, CDP-star luminescence, 30 min;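 active means over 50% inhibition of intestinal alkaline phosphatase at 20 µM in the single-dose screen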
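Assay system: bovine IAP enzyme; medium: DEA buffer 100 mM, pH 9.8, with MgCl2 1.0 mM, ZnCl2 0.02 mM; doses: 20 µM single dose; incubation: enzyme reaction for 30 min at room temperature; detection: CDP-star luminescence signal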
mIAP inh = mouse IAP inhibition; purified mouse IAP, CDP-Star luminescence, 30 min; inhibition, % at 10 µM; actives 0.2% (n = 330,000);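 active means inhibition of at least 40% at 10 µM in the primary screen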;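 further: plate controls were DMSO with enzyme for no effect and no enzyme wells for full effect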
hIAP act = human IAP activation; P09923; activation factor at 10 µM; actives 0.16% (n = 330,000); purified human IAP, CDP-Star luminescence, 30 min; stronger effect = higher value; 1 = vehicle-only enzyme, 0 = enzyme-free background;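 active means activation factor of the enzyme at least 2-fold when tested at 20 µM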
mIAP activ = increases mouse intestinal alkaline phosphatase activity; muIAP, CDP-Star luminescence, 30 min; stronger effect = higher value; 1 = vehicle-only enzyme signal, 0 = enzyme-free wells; activation factor at 10 µM; actives 0.24% (n = 330,000); AID 2805;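 active means activation factor of at least 2 at 20 µM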
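also added = chemiluminescent substrate CDP-Star | test system = mouse IAP enzyme | signal = chemiluminescence readout | compound = DMSO-dissolved test compounds | incubation = 30 min at room temperature | benchmarks = DMSO wells, no-enzyme wells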
Starred values were filed as active, the others as inactive; / = no result shown. Compounds with a hit are over-represented: about 0.72% of the library has one in this group of screens.

SMILES	bIAP act	hIAP inh	bIAP inhibitor	mIAP inh	hIAP act	mIAP activ
COc1ccc(NC(=O)Nc2ccc(Br)c(C)c2)cc1	1	-20	0	-106	1.2	2.1*
CC(=O)c1ccc(NC(=O)C(C)OC(=O)c2ccc(Br)o2)cc1 (stereo unspecified)	/	-3	/	-12	1	1.1
CN(C)CCCNS(=O)(=O)c1ccc(N2CCC(c3ccc(Cl)cc3)=N2)cc1	2.2*	-18	-125	-89	1.2	1.9
O=C1c2cccc3cccc(c23)C(=O)N1CCCN1CCN(c2ccc(F)cc2)CC1	1	6	-1	14	0.94	0.86
COc1c(Cl)cc(C(=O)NN)cc1Cl	0.9	-15	7	-1	1.2	1
Cn1cccc1C(=O)OCC(=O)Nc1ccc2c(c1)OCCO2	/	-27	/	-6	1.3	1.1
CSc1ncccc1C(=O)OCC(=O)Nc1ccc(C)c(S(=O)(=O)N2CCOCC2)c1	/	-2	/	4	1	0.96
CSc1ncc(C(=O)Nc2ccc(Br)cn2)c(C)n1	/	12	/	6	0.88	0.94
O=C(Cc1cccs1)NCCSc1c(-c2ccc(Cl)cc2)[nH]c2ccccc12	1.1	10	-5	-154	0.9	2.5*
Cc1cc2nc(CCN(C(=S)NCC(C)C)C3CCCC3)[nH]c2cc1C	1.8	7	-81	-113	0.93	2.1*
CCN1/C(=C/C=C/c2oc3ccc4ccccc4c3[n+]2CC)Oc2ccc3ccccc3c21	1.1	44*	-9	47*	0.56	0.53
Cc1cccc(C(=O)NNc2ncnc3c2cnn3C)c1	1.5	-113	-48	0	2.1*	1
Cc1cccc([C@@H]2[C@@H]3C(=O)N(Cc4ccccc4)C(=O)[C@@H]3[C@]3(C)C(=O)N(c4ccc(C(F)(F)F)cc4)C(=O)N23)c1	/	0	/	41*	1	0.59
Cc1ccccc1NCC(=O)N/N=C/c1c(C)c(C(=O)c2ccc(Cl)cc2)n2ccccc12	1	1	-3	18	0.99	0.82
CCOC(=O)c1ccc(NS(=O)(=O)c2c(N)n(C)c(=O)n(C)c2=O)cc1	/	-33	/	-12	1.3	1.1
COc1ccc(C2Nc3ccc4ccccc4c3-c3c2c(=O)oc2ccccc32)cc1 (stereo unspecified)	3.5*	-14	-248	-8	1.1	1.1
S=C(Nc1ccc(Br)cc1)NC1CCCCC1	1.1	1	-11	-150	0.99	2.5*
CCc1cc(Cn2nc(-c3ccccc3)cc2C(=O)NCc2ccc(C)cc2)on1	/	23	/	-233	0.77	3.3*
CC(CNC(=S)Nc1cc(F)cc(F)c1)CSc1ccc(Cl)cc1 (stereo unspecified)	0.7	-22	26	-219	1.2	3.2*
CCOC(=O)N1CCN(S(=O)(=O)c2ccc3c4c(cccc24)C(=O)N3)CC1	/	-21	/	1	1.2	0.99
Cc1cc(C(=O)OCC(=O)Nc2ccccc2[N+](=O)[O-])c2ccccc2n1	2.1*	15	-108	-4	0.85	1
O=C(N1CCN(c2ccccc2F)CC1)C1(c2cccs2)CCOCC1	3.7*	7	-275	-3	0.93	1
CCOC(=O)C1CCN(C(=O)C2(NC(=O)Nc3ccccc3Cl)CCCCC2)CC1	3.5*	-12	-249	-23	1.1	1.2
CCc1noc(C)c1C(=O)NC1CC(C)(C)Cc2c1cnn2-c1ccccc1 (stereo unspecified)	/	-42	/	-11	1.4	1.1
COc1ccc(CCNC(=O)c2cc(-c3ccc(Cl)c(Cl)c3)oc2C)cc1	1.1	7	-9	-243	0.93	3.4*
SMILES	bIAP act	hIAP inh	bIAP inhibitor	mIAP inh	hIAP act	mIAP activ
CC(C)CCNC(=S)Nc1ccc(Br)cc1	1	-17	-4	-124	1.2	2.2*
Cc1cc(C)c(C)c(C(=O)CSc2nnc(-c3ccc4[nH]c(C)c(C)c4c3)o2)c1C	1	6	2	-10	0.94	1.1
N#Cc1c(N)sc2c1CCCCCC2	0.6	-6	35	0	1.1	0.99
Cc1noc(C)c1COc1ccccc1C(=O)N1CCN(S(=O)(=O)c2ccccc2F)CC1	/	4	/	-5	0.96	1.1
Fc1ccccc1N1CC(c2ccccc2)C(c2cccs2)=N1 (stereo unspecified)	1.7	-10	-70	-119	1.1	2.2*
O=C(/C=C/c1ccc(O)c(O)c1)c1ccccc1O	/	70*	/	32	0.3	0.68
O=C1S/C(=C\C=C\c2ccco2)C(=O)N1c1ccccc1	1	27	3	76*	0.73	0.24
Cc1cc(C)n(C(=O)CCC(=O)NCc2ccccc2)n1	1	11	1	56*	0.89	0.44
COc1ccc(O)c(/C=N/n2c(-c3ccco3)csc2=Nc2cccnc2)c1	0.9	7	10	13	0.93	0.87
Fc1cccc(/C=N/Nc2ncnc3nc[nH]c23)c1	1	-97	0	-10	2	1.1
O=C(NCC1CC1)Nc1ccc(Cl)cc1	/	-9	/	-9	1.1	1.1
C#CCOCCOCCOCCNc1nc(N2CCOCC2)nc(N2CCN(C(=O)CCCCCCCCCCNC(=O)[C@@H]([C@H](C)CC)n3cc(CCCCCN)nn3)CC2)n1	/	-8	/	-69	1.1	1.7
COc1ccc(NC(=O)Nc2ccc3c(c2)C(=O)N([C@H](C)CO)C[C@H](C)[C@@H](CN(C)C(=O)NC2CCCCC2)O3)cc1	/	-7	/	-139	1.1	2.4*
COc1ccc(S(=O)(=O)NC2CCc3ccccc32)cc1OC (stereo unspecified)	/	9	/	-3	0.91	1
COc1ccccc1NC(=S)NCCSc1ccc(Cl)cc1	1	7	1	-59	0.93	1.6
CCOC(=O)c1cnc(SCC(=O)c2ccc(C)cc2)nc1N	0.9	13	7	2	0.87	0.97
Cc1ccc(Nc2nc(/N=C/NO)n[nH]2)cc1C	1.2	-149	-18	3	2.5*	0.97
C#CCOCCOCCOCCNc1nc(N2CCN(C(=O)CCCCCCCCCCNC(=O)[C@@H](CCSC)n3cc(CCO)nn3)CC2)nc(N2CCN(C(=O)CCCCCCCCCCNC(=O)[C@H](CCSC)n3cc(CCO)nn3)CC2)n1	/	12	/	-164	0.88	2.6*
CCOC(=O)C1CCCN(C(=O)c2ccc3ncsc3c2)C1 (stereo unspecified)	/	-7	/	3	1.1	0.97
O=C(NCc1ccccc1)c1nc2c(nnn2Cc2cccc(Cl)c2)c(=O)[nH]1	2.2*	-26	-116	-1	1.3	1
FC(F)Oc1ccc(NC(=S)NCc2ccccc2)cc1	0.9	-8	13	-65	1.1	1.7
